Blank lines part the entries; values can stand above or below the compound they belong to. Activity calls are given as the source filed them. The calls are words filed in the database; no cut-off is given here.
Columns and labels:
[1] = Metabolic stability in mouse liver microsomes assessed as extraction ratio; type: ADME, Microsome; conditions: read-out: ERH
[2] = Metabolic stability in human liver microsomes assessed as extraction ratio; type: ADME, Microsome; conditions: read-out: ERH
Procedure, shortened: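 Human liver microsome CLint scaled up with liver physiology parameters (mg HLM/g liver, g liver/kg body weight) to mL/min/kg. Predicted hepatic clearance (CLH, mL/min/kg) then calculated by the well-stirred model. Extraction ratio taken as predicted CLH divided by hepatic blood flow (QH).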

[3] = biological target: T1, Phosphatidylinositol 4,5-bisphosphate 3-kinase catalytic subunit alpha isoform (Homo sapiens, UniProt P42336); assay: Inhibition of PI3Kalpha
[4] = biological target: T1, Phosphatidylinositol 4,5-bisphosphate 3-kinase catalytic subunit alpha isoform; assay: Inhibition of PI3Kalpha-mediated AKT phosphorylation at S473 by cell based assay
[5] = biological target: T2, Serine/threonine-protein kinase mTOR (Homo sapiens, UniProt P42345); assay: Inhibition of mTOR
MDR1 (human) = assay: Efflux ratio of permeability from basolateral to apical side to apical to basolateral side of dog RRCK cells expressing human MDR1; type: ADME, cell-based, Canis lupus familiaris, MDCKII-LE
[6] = Metabolic stability in rat liver microsomes assessed as extraction ratio; type: ADME, Microsome; conditions: read-out: ERH
[7] = Drug excretion in bile duct cannulated rat urine; type: ADME; conditions: read-out: Drug excretion
CYP2D6 = CYP2D6 (Homo sapiens, UniProt P10635); assay: Inhibition of CYP2D6 at 3 uM; type: ADME
CYP2C9 = CYP2C9 (Homo sapiens, UniProt P11712); assay: Inhibition of CYP2C9 at 3 uM; type: ADME
CYP1A2 = biological target: T3, CYP1A2 (Homo sapiens, UniProt P05177); assay: Inhibition of CYP1A2 at 3 uM; type: ADME
T3 sequence (P05177 whole entry): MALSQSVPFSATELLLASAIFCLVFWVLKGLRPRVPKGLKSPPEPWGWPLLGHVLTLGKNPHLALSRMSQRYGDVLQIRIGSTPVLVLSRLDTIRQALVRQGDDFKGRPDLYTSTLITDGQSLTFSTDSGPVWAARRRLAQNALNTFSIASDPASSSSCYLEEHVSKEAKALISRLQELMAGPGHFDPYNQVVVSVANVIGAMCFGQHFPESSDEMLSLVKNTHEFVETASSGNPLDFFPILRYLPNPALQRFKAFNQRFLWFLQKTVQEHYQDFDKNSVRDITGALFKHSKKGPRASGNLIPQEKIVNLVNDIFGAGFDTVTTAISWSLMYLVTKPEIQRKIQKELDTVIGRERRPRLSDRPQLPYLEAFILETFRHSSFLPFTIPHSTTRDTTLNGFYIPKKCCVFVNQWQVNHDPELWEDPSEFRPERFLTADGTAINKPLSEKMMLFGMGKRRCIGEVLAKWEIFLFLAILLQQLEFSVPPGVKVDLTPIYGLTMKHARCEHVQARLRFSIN

CYP3A4 = CYP3A4 (Homo sapiens, UniProt P08684); assay: Inhibition of CYP3A4 at 3 uM; type: ADME
[8] = Drug excretion in bile duct cannulated rat bile; type: ADME; conditions: read-out: Drug excretion
[9] = biological target: T4, Phosphatidylinositol 4,5-bisphosphate 3-kinase catalytic subunit delta isoform (Homo sapiens) (UniProt O00329); assay: Inhibition of PI3Kdelta
T4 sequence (whole entry): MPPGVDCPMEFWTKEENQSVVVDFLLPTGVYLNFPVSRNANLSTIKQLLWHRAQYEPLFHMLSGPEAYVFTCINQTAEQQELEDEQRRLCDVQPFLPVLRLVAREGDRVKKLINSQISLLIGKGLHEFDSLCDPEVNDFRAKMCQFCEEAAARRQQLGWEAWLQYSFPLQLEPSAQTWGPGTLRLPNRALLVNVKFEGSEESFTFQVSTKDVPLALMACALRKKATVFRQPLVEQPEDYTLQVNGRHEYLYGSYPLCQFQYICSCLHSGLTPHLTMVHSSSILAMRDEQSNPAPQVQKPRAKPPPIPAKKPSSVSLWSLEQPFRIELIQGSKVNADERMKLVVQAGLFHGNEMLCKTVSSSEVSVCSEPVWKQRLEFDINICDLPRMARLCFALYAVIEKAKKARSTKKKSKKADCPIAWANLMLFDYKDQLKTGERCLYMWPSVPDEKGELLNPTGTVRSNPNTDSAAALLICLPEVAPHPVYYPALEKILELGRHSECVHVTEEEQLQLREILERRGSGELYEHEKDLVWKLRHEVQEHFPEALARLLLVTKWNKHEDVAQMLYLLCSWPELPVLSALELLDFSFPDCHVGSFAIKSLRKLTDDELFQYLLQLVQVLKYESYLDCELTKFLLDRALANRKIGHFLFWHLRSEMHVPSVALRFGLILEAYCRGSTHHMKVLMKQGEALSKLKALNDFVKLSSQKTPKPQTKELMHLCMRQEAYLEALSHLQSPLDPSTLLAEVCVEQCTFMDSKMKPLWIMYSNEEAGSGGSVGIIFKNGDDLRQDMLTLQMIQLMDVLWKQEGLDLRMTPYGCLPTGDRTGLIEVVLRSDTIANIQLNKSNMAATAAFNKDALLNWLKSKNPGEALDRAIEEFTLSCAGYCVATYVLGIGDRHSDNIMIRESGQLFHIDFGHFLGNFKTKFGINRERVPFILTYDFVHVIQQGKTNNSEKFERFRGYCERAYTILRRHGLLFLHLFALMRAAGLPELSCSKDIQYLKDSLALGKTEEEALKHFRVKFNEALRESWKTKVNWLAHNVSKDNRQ

NCI-H1650 = assay: Cytotoxicity against PTEN deficient human NCI-H1650 cells by MTT assay; type: functional, cell-based
NCI-H1975 = assay: Cytotoxicity against human NCI-H1975 cells harboring PI3KCA mutation by MTT assay; type: functional, cell-based
NCI-H23 = assay: Cytotoxicity against human NCI-H23 cells harboring PTEN mutation by MTT assay; type: functional, cell-based
NCI-H460 = assay: Cytotoxicity against human NCI-H460 cells harboring PI3KCA mutation by MTT assay; type: functional, cell-based
[10] = biological target: T2, Serine/threonine-protein kinase mTOR; assay: Inhibition of mTOR at 1 uM

T1 sequence (P42336 whole entry, canonical isoform): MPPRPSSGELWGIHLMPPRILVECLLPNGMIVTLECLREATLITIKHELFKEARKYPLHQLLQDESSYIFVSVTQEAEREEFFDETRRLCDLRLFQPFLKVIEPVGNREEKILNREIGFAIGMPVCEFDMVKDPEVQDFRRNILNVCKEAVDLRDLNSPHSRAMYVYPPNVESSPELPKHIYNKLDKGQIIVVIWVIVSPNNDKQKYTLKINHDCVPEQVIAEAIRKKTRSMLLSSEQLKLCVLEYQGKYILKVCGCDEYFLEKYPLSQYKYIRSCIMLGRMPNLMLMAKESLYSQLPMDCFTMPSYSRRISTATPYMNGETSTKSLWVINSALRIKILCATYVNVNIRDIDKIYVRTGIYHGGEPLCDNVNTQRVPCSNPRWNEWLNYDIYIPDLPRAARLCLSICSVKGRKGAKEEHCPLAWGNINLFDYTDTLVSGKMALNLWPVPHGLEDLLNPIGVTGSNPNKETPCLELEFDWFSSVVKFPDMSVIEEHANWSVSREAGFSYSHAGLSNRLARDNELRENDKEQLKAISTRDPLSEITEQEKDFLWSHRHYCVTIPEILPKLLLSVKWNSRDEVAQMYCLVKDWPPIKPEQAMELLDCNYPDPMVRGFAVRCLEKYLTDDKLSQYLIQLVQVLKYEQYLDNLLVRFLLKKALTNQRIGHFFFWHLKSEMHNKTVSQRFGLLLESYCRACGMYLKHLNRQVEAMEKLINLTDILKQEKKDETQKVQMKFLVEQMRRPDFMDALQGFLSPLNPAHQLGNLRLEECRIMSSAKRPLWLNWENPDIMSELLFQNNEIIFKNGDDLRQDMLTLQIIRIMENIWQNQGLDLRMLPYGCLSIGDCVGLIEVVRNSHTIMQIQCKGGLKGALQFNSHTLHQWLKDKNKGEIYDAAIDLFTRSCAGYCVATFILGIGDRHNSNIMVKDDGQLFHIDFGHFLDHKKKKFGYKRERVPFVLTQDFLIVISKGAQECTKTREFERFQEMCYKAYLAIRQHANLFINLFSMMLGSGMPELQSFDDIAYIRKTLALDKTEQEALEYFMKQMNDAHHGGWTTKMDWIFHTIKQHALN
CYP3A4, sequence (P08684 whole entry): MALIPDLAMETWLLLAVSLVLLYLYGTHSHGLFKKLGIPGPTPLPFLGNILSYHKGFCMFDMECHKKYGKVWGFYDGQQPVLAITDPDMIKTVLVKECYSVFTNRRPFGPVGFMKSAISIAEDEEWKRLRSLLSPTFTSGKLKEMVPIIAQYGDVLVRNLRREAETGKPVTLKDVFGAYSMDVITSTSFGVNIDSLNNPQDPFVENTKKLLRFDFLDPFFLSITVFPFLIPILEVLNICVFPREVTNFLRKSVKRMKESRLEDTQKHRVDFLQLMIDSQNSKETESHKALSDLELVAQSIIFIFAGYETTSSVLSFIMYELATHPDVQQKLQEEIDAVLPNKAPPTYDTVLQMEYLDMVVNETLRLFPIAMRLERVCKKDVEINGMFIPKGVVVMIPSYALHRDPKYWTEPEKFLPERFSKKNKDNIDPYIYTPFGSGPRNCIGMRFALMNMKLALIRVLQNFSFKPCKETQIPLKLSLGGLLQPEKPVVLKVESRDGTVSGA
CYP2C9, sequence (P11712 whole entry): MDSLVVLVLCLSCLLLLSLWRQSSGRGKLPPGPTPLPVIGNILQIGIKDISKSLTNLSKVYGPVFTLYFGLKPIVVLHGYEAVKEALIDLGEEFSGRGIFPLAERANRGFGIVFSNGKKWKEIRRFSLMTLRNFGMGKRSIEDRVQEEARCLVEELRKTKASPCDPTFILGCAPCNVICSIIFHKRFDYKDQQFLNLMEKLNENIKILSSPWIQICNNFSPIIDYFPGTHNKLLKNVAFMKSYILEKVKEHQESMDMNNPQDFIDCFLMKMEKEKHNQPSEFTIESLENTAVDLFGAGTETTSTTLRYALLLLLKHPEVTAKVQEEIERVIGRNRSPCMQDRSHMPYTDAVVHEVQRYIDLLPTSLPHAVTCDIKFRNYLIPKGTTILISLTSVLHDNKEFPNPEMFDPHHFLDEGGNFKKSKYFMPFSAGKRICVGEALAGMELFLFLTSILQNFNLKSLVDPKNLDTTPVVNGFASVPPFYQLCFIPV
CYP2D6, sequence (P10635 whole entry): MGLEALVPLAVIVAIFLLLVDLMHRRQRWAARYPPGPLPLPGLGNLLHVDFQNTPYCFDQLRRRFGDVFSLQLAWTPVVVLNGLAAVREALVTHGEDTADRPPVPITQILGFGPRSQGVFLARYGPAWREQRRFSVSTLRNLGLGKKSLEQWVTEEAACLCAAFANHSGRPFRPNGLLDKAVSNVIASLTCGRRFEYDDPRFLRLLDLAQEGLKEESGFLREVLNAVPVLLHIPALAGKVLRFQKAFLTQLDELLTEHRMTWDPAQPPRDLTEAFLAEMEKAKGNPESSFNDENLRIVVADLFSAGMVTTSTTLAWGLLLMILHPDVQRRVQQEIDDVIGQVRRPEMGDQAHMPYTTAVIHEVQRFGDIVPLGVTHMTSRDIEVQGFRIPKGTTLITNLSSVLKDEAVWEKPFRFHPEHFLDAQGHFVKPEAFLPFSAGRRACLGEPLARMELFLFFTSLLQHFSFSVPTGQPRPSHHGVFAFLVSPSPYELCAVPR

SMILES: N#Cc1ccc(-c2c(-c3nnc[nH]3)sc(N3CCOCC3)c2C#N)c(F)c1
- hepatic extraction ratio [1]: 0.639
- hepatic extraction ratio [2]: 0.35
- Ki [3]: 0.6 nM
- IC50 [4]: 79 nM
- Ki [5]: 1440 nM
- efflux ratio (MDR1 (human)): 2.6
- hepatic extraction ratio [6]: 0.529

SMILES: Cc1nnc(-c2sc(N3CCOCC3)c(C#N)c2-c2ccc(Cl)cc2)o1
- Ki [3]: 1280 nM

SMILES: N#Cc1c(N2CCOCC2)sc(-c2nnc[nH]2)c1-c1ccc(Cl)cc1Cl
- hepatic extraction ratio [1]: 0.88
- hepatic extraction ratio [2]: 0.3
- dose excreted [7]: < 1%
- inhibition at 3 µM (CYP2D6): < 30%
- Ki [3]: 0.35 nM
- inhibition at 3 µM (CYP2C9): < 30%
- IC50 [4]: 35 nM
- inhibition at 3 µM (CYP1A2): < 30%
- inhibition at 3 µM (CYP3A4): < 30%
- dose excreted [8]: < 1%
- Ki [5]: 2470 nM
- efflux ratio (MDR1 (human)): 2.56
- hepatic extraction ratio [6]: 0.89

SMILES: N#Cc1c(N2CCOCC2)sc(C(=O)O)c1-c1ccc(Cl)cc1
- Ki [3]: 230 nM

SMILES: N#Cc1c(N2CCOCC2)sc(-c2ncn[nH]2)c1-c1ccc(Cl)cc1Cl
- inhibition [9]: Active
- Activity (NCI-H1650): Active
- Activity (NCI-H1975): Active
- Activity (NCI-H23): Active
- Activity (NCI-H460): Active

SMILES: N#Cc1ccc(-c2c(-c3ncn[nH]3)sc(N3CCOCC3)c2C#N)c(F)c1
- inhibition [9]: Active

SMILES: N#Cc1c(N2CCOCC2)sc(C(N)=O)c1-c1ccc(Cl)cc1
- Ki [3]: 13 nM
- IC50 [4]: 760 nM
- inhibition [10]: 47%

The remaining lines, values ahead:

- hepatic extraction ratio [2]: 0.3
- Ki [3]: 1.7 nM
- IC50 [4]: 73 nM
- Ki [5]: 434 nM
SMILES: N#Cc1c(N2CCOCC2)sc(-c2nc[nH]n2)c1-c1ccc(Cl)cc1

- hepatic extraction ratio [2]: 0.7
- Ki [3]: 1.8 nM
SMILES: N#Cc1c(N2CCOCC2)sc(-c2cc[nH]n2)c1-c1ccc(Cl)cc1

- Ki [3]: 175 nM
SMILES: N#Cc1c(N2CCOCC2)sc(-c2cn[nH]c2)c1-c1ccc(Cl)cc1

- hepatic extraction ratio [2]: 0.7
- Ki [3]: 3 nM
SMILES: N#Cc1c(N2CCOCC2)sc(-c2cn[nH]n2)c1-c1ccc(Cl)cc1

Source: ChEMBL document CHEMBL2016534 (ACS Med Chem Lett, 2011)
